According to ChEMBL document CHEMBL4371053, “A novel tetrazole analogue of resveratrol is a potent anticancer agent” (Bioorg Med Chem Lett, 2019):

How the values were obtained:
Format in all cases: functional
KM12 = assay: Growth inhibition of human KM12 cells at 10 uM after 48 hrs by sulforhodamine B assay relative to control; conditions: KM12, 48 h, values are per cent of control
Summary of the method: (§1)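 NCI-60 single-dose screen. Cells exposed to 10⁻⁵ M or to vehicle for 48 h. Growth measured by sulforhodamine B optical density before and after exposure. Reported as percent growth relative to vehicle control and to time-zero cell number; negative values indicate cell kill.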

SK-MEL-5 = assay: Growth inhibition of human SK-MEL-5 cells at 10 uM after 48 hrs by sulforhodamine B assay relative to control; conditions: SK-MEL-5, 48 h, values are per cent of control; summary of the method: as §1
K562 = assay: Growth inhibition of human K562 cells incubated for 48 hrs by sulforhodamine B assay; conditions: K562, 48 h
Summary of the method: (§2)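 NCI-60 five-dose study at 10⁻⁴, 10⁻⁵, 10⁻⁶, 10⁻⁷ and 10⁻⁸ M, 48 h incubation. Growth determined from sulforhodamine B optical density before and after exposure, relative to vehicle control and time-zero counts. GI₅₀ is the molar concentration giving 50% growth inhibition.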

RPMI-8226 = assay: Growth inhibition of human RPMI8226 cells incubated for 48 hrs by sulforhodamine B assay; conditions: RPMI-8226, 48 h; summary of the method: as §2
SR = assay: Growth inhibition of human SR cells incubated for 48 hrs by sulforhodamine B assay
Summary of the method: (§3)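 NCI-60 screen run per Rubinstein protocol. Sulforhodamine B optical density was read before and after 48 h exposure to compound or vehicle. The single-dose pass at 10⁻⁵ M reported percent growth relative to vehicle control and time-zero cell number. The five-dose follow-up used 10⁻⁴ to 10⁻⁸ M, giving GI₅₀ as the molar concentration causing 50% growth inhibition.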

EKVX = assay: Growth inhibition of human EKVX cells incubated for 48 hrs by sulforhodamine B assay
Summary of the method: (§4)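 NCI-60 screen: cells were exposed for 48 h to compound or vehicle, and growth was read as sulforhodamine B optical density before and after exposure. In the single-dose test at 10⁻⁵ M, percent growth was taken relative to vehicle control and time-zero cell number. In the five-dose test (10⁻⁴ to 10⁻⁸ M), GI₅₀ was the molar concentration causing 50% growth inhibition.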

HOP-92 = assay: Growth inhibition of human HOP92 cells incubated for 48 hrs by sulforhodamine B assay; conditions: HOP-92, 48 h; summary of the method: as §2
NCI-H226 = assay: Growth inhibition of human NCI-H226 cells incubated for 48 hrs by sulforhodamine B assay; conditions: NCI-H226, 48 h; summary of the method: as §4
NCI-H322M = assay: Growth inhibition of human NCI-H322M cells incubated for 48 hrs by sulforhodamine B assay; summary of the method: as §4
NCI-H460 = assay: Growth inhibition of human NCI-H460 cells incubated for 48 hrs by sulforhodamine B assay; conditions: NCI-H460, 48 h; summary of the method: as §4
NCI-H522 = assay: Growth inhibition of human NCI-H522 cells incubated for 48 hrs by sulforhodamine B assay; conditions: NCI-H522, 48 h; summary of the method: as §2
HCC 2998 = assay: Growth inhibition of human HCC2998 cells incubated for 48 hrs by sulforhodamine B assay; conditions: HCC 2998, 48 h; summary of the method: as §2
HCT-116 = assay: Growth inhibition of human HCT116 cells incubated for 48 hrs by sulforhodamine B assay; conditions: HCT-116, 48 h; summary of the method: as §2
SW-620 = assay: Growth inhibition of human SW620 cells incubated for 48 hrs by sulforhodamine B assay; conditions: SW-620, 48 h; summary of the method: as §3
SF-295 = assay: Growth inhibition of human SF295 cells incubated for 48 hrs by sulforhodamine B assay; conditions: SF-295, 48 h; summary of the method: as §2
SNB-19 = assay: Growth inhibition of human SNB19 cells incubated for 48 hrs by sulforhodamine B assay; conditions: SNB-19, 48 h; summary of the method: as §3
SNB-75 = assay: Growth inhibition of human SNB75 cells incubated for 48 hrs by sulforhodamine B assay; conditions: SNB-75, 48 h; summary of the method: as §3
U-251 = assay: Growth inhibition of human U251 cells incubated for 48 hrs by sulforhodamine B assay; conditions: U-251, 48 h; summary of the method: as §3
Malme-3M = assay: Growth inhibition of human MALME-3M cells incubated for 48 hrs by sulforhodamine B assay; summary of the method: as §4
MDA-MB-435 = assay: Growth inhibition of human MDA-MB-435 cells incubated for 48 hrs by sulforhodamine B assay; conditions: MDA-MB-435, 48 h; summary of the method: as §2
UACC-257 = assay: Growth inhibition of human UACC257 cells incubated for 48 hrs by sulforhodamine B assay; conditions: UACC-257, 48 h; summary of the method: as §4
OVCAR-5 = assay: Growth inhibition of human OVCAR5 cells incubated for 48 hrs by sulforhodamine B assay; conditions: OVCAR-5, 48 h; summary of the method: as §4
OVCAR-8 = assay: Growth inhibition of human OVCAR8 cells incubated for 48 hrs by sulforhodamine B assay; conditions: OVCAR-8, 48 h; summary of the method: as §4
NCI/ADR-RES = assay: Growth inhibition of human NCI/ADR-RES cells incubated for 48 hrs by sulforhodamine B assay; summary of the method: as §2
ACHN = assay: Growth inhibition of human ACHN cells incubated for 48 hrs by sulforhodamine B assay; summary of the method: as §2
CAKI-1 = assay: Growth inhibition of human Caki1 cells incubated for 48 hrs by sulforhodamine B assay; conditions: CAKI-1, 48 h; summary of the method: as §4
SN12C = assay: Growth inhibition of human SN12C cells incubated for 48 hrs by sulforhodamine B assay; summary of the method: as §4
TK-10 = assay: Growth inhibition of human TK10 cells incubated for 48 hrs by sulforhodamine B assay; conditions: TK-10, 48 h; summary of the method: as §4
UO-31 = assay: Growth inhibition of human UO31 cells incubated for 48 hrs by sulforhodamine B assay; conditions: UO-31, 48 h; summary of the method: as §3
DU-145 = assay: Growth inhibition of human DU145 cells incubated for 48 hrs by sulforhodamine B assay; conditions: DU-145, 48 h; summary of the method: as §2
BT-549 = assay: Growth inhibition of human BT549 cells incubated for 48 hrs by sulforhodamine B assay; conditions: BT-549, 48 h; summary of the method: as §4
T47D = assay: Growth inhibition of human T47D cells incubated for 48 hrs by sulforhodamine B assay; summary of the method: as §4
SF-539 = assay: Growth inhibition of human SF539 cells at 10 uM after 48 hrs by sulforhodamine B assay relative to control; conditions: SF-539, 48 h, values are per cent of control; summary of the method: as §1
A498 = assay: Growth inhibition of human A498 cells incubated for 48 hrs by sulforhodamine B assay; conditions: A498, 48 h; summary of the method: as §2

SMILES | growth, % of control at 10 µM (KM12) [%] | growth, % of control at 10 µM (SK-MEL-5) [%] | GI50 (K562) [nM] | GI50 (RPMI-8226) [nM] | GI50 (SR) [nM] | GI50 (HOP-92) [nM] | GI50 (NCI-H522) [nM] | GI50 (HCC 2998) [nM] | GI50 (HCT-116) [nM] | GI50 (SW-620) [nM] | GI50 (SF-295) [nM] | GI50 (SNB-19) [nM] | GI50 (SNB-75) [nM] | GI50 (U-251) [nM] | GI50 (MDA-MB-435) [nM] | GI50 (NCI/ADR-RES) [nM] | GI50 (ACHN) [nM] | GI50 (UO-31) [nM] | GI50 (DU-145) [nM] | other results
COc1ccc(/C(=C/c2ccc3ccccc3c2)c2nnn[nH]2)cc1OC | 24.5 | 23.5 | 670 | 4020 | 2230 | 4590 | 1140 | 5200 | 2420 | 1360 | 1510 | 7840 | 2510 | 4460 | 300 | 1030 | 11300 | 5590 | 3530 | GI50 (EKVX): 18200 nM; GI50 (NCI-H226): > 100000 nM; GI50 (NCI-H322M): 6880 nM; GI50 (NCI-H460): 2810 nM; GI50 (Malme-3M): 3080 nM; GI50 (UACC-257): 56600 nM; GI50 (OVCAR-5): 6080 nM; GI50 (OVCAR-8): 7100 nM; GI50 (CAKI-1): 2240 nM; GI50 (SN12C): 9970 nM; GI50 (TK-10): 18500 nM; GI50 (BT-549): 10900 nM; GI50 (T47D): 28200 nM
COc1ccc(/C=C(/c2cc(OC)c(OC)c(OC)c2)c2nnn[nH]2)cc1O | -1.73 | -54 | < 10 | < 10 | < 10 | < 10 | < 10 | < 10 | < 10 | < 10 | 5280 | < 10 | < 10 | < 10 | < 10 | < 10 | < 10 | < 10 | < 10 | growth, % of control at 10 µM (SF-539): -1.97%; GI50 (A498): < 10 nM
